How the values were obtained:
[1] = biological target: T1, Prostaglandin D2 receptor 2 (Homo sapiens, UniProt Q9Y5Y4); test: Displacement of [3H]PGD2 from human CRTh2 receptor
T1 sequence (Q9Y5Y4 whole entry): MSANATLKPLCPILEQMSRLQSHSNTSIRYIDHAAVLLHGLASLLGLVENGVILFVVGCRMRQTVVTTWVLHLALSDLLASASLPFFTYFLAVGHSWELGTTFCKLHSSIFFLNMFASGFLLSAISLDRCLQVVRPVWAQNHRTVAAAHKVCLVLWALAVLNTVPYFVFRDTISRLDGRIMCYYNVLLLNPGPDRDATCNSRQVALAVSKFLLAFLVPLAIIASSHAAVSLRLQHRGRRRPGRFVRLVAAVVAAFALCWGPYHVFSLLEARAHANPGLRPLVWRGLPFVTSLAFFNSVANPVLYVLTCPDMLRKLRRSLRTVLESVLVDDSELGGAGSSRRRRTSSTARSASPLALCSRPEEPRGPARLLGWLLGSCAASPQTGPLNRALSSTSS
How it was run: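 Human CRTh2 binding assay run in assay buffer. IC50 reported as the mean of at least three experiments.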

[2] = biological target: T1, Prostaglandin D2 receptor 2; test: Antagonist activity at PGD2-induced human CRTh2 receptor activation expressed in HEK293 cells assessed as intracellular Ca2+ liberation by FLIPR assay; type: functional, cell-based
How it was run: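 HEK-293 cells stably expressing human CRTh2 were stimulated with PGD2. Antagonism of intracellular Ca2+ liberation was read by FLIPR. IC50 is the mean of at least three experiments.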

IC50 [1] [nM] | IC50 [2] [nM] | Structure (SMILES)
7 | – | N#C/C(=C\c1cn(CC(=O)O)c2ccccc12)C(=O)N1Cc2ccccc2Cc2ccccc21
10 | – | Cc1cccc2c1c(/C=C(\C#N)C(=O)N(C)c1ccccc1)cn2CC(=O)O
15 | – | CN(C(=O)/C(C#N)=C/c1cn(CC(=O)O)c2ccccc12)c1ccccc1
7 | – | CN(C(=O)/C(C#N)=C/c1cn(CC(=O)O)c2ccc(Cl)cc12)c1ccccc1
430 | – | N#C/C(=C\c1cn(CC(=O)O)c2ccccc12)C(=O)Nc1ccccc1
45 | – | CN(C(=O)/C(C#N)=C/c1cn(CC(=O)O)c2cc(F)ccc12)c1ccccc1
5900 | – | N#C/C(=C\c1cn(CCC(=O)O)c2ccccc12)C(=O)Nc1ccccc1
490 | – | O=C(O)Cn1c2ccccc2c2cc(C(=O)Nc3ccccc3)ccc21
500 | 600 | N#C/C(=C\c1cn(CC(=O)O)c2ccccc12)C(=O)Nc1cccc(Br)c1
30 | – | N#C/C(=C\c1cn(CC(=O)O)c2ccccc12)C(=O)N(c1ccccc1)C1CCCCC1
60 | – | N#C/C(=C\c1cn(CC(=O)O)c2ccccc12)C(=O)N1CCc2ccccc21
30 | – | N#C/C(=C\c1cn(CC(=O)O)c2ccccc12)C(=O)N(Cc1ccccc1)c1ccccc1
50 | – | CN(C(=O)/C(C#N)=C/c1cn(CC(=O)O)c2c(Cl)cccc12)c1ccccc1
200 | – | O=C(O)Cn1c2c(c3ccccc31)CN(C(=O)Cc1ccccc1)CC2
10 | – | CN(C(=O)/C(C#N)=C/c1cn(CC(=O)O)c2cccc(F)c12)c1ccccc1
100 | – | CN(C(=O)/C(C#N)=C/c1cn(CC(=O)O)c2c(F)cccc12)c1ccccc1
145 | – | O=C(O)Cn1c2c(c3ccccc31)CC(C(=O)Nc1ccccc1)CC2 (racemic)

Reference: ChEMBL document CHEMBL2390869, “Evolution of novel tricyclic CRTh2 receptor antagonists from a (E)-2-cyano-3-(1H-indol-3-yl)acrylamide scaffold” (Bioorg Med Chem Lett, 2013)
